ChEMBL document CHEMBL2434840, “Discovery of 4-amino-2-(thio)phenol derivatives as novel protein kinase and angiogenesis inhibitors for the treatment of cancer: synthesis and biological evaluation. Part II” (Eur J Med Chem, 2013)
Activity calls are given as the source filed them. The rule behind the calls is not given here.

What was measured:
[1] = target: T1, RAC-alpha serine/threonine-protein kinase (Homo sapiens, UniProt P31749); experiment: Inhibition of AKT (unknown origin) at 10 uM after 30 mins by fluorescence assay relative to control
Summary of the method: (§1)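 Enzyme plus compound (10 μM screen) or water in Hepes/Tris pH 7.4, EGTA/Tris, MgCl2, DTT and 0.008% Tween 20. Substrate and ATP started the reaction, 30 min at room temperature. EDTA stop, then europium-labelled anti-phospho-PT66 antibody for 60 min and TR-FRET read. Basal wells had no enzyme. Percent inhibition of control activity; staurosporine reference; duplicate.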

[2] = target: ALK tyrosine kinase receptor (Homo sapiens) (UniProt Q9UM73); experiment: Inhibition of ALK (unknown origin) at 10 uM after 30 mins by fluorescence assay relative to control; summary of the method: as §1
HUVEC [3] = experiment: Antiangiogenic activity in HUVEC assessed as inhibition of tube formation at 10 uM after 6 hrs by Matrigel assay; type: functional, cell-based; conditions: Homo sapiens
Summary of the method: (§2)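 HUVECs seeded at 40,000 cells/well on Matrigel (gelled 30 min, 37 °C, 5% CO2) in M199 with 5% FBS plus compound or 0.5% DMSO vehicle; pazopanib positive control; 6 h at 37 °C, 5% CO2. Tube networks were scored by phase-contrast microscopy and photographed at ×100. Three independent experiments.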

[4] = target: Vascular endothelial growth factor receptor 2 (Homo sapiens) (UniProt P35968); experiment: Inhibition of VEGFR2 (unknown origin) phosphorylation at 1 ug/mL by cell-based Western blotting analysis
Thoracic aorta [5] = experiment: Antiangiogenic activity in Sprague-Dawley rat thoracic aorta rings assessed as reduction of microvessel outgrowth at 10 uM treated every other day for 6 days by Matrigel assay; type: functional, tissue-based
Summary of the method: (§3)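 Aortas were taken from male Sprague Dawley rats aged 8–10 weeks and cleaned of fibroadipose tissue. 1-mm rings were embedded between two 100 μL Matrigel layers and set 30 min at 37 °C, 5% CO2. Compound, pazopanib or 0.5% DMSO vehicle was added every other day for 6 days. Outgrowth was photographed on day 7 at ×200. Three independent experiments.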

[6] = target: Vascular endothelial growth factor receptor 2 (Homo sapiens) (UniProt P35968); experiment: Inhibition of VEGFR2 (unknown origin) phosphorylation at 5 ug/mL by cell-based Western blotting analysis
HUVEC [7] = experiment: Antiangiogenic activity in HUVEC assessed as inhibition of tube formation at 0.1 uM after 6 hrs by Matrigel assay; type: functional, cell-based; conditions: Homo sapiens; summary of the method: as §2
Thoracic aorta [8] = experiment: Antiangiogenic activity in Sprague-Dawley rat thoracic aorta rings assessed as reduction of microvessel outgrowth at 0.1 uM treated every other day for 6 days by Matrigel assay; type: functional, tissue-based; summary of the method: as §3
[9] = target: Tyrosine-protein kinase ABL1 (Homo sapiens, UniProt P00519); experiment: Inhibition of ABL (unknown origin) after 30 mins by fluorescence assay
HUVEC [10] = experiment: Antiangiogenic activity in HUVEC assessed as inhibition of tube formation after 6 hrs by Matrigel assay; type: functional, cell-based; conditions: Homo sapiens; summary of the method: as §2
Thoracic aorta [11] = experiment: Antiangiogenic activity in Sprague-Dawley rat thoracic aorta rings assessed as reduction of microvessel outgrowth treated every other day for 6 days by Matrigel assay; type: functional, tissue-based; summary of the method: as §3
Thoracic aorta [12] = experiment: Antiangiogenic activity in Sprague-Dawley rat thoracic aorta rings assessed as reduction of microvessel outgrowth at 1 uM treated every other day for 6 days by Matrigel assay; type: functional, tissue-based; summary of the method: as §3
[13] = target: T1, RAC-alpha serine/threonine-protein kinase; experiment: Inhibition of AKT (unknown origin) after 30 mins by fluorescence assay

ALK tyrosine kinase receptor (Homo sapiens), sequence (Q9UM73 19-1620 limits assumed): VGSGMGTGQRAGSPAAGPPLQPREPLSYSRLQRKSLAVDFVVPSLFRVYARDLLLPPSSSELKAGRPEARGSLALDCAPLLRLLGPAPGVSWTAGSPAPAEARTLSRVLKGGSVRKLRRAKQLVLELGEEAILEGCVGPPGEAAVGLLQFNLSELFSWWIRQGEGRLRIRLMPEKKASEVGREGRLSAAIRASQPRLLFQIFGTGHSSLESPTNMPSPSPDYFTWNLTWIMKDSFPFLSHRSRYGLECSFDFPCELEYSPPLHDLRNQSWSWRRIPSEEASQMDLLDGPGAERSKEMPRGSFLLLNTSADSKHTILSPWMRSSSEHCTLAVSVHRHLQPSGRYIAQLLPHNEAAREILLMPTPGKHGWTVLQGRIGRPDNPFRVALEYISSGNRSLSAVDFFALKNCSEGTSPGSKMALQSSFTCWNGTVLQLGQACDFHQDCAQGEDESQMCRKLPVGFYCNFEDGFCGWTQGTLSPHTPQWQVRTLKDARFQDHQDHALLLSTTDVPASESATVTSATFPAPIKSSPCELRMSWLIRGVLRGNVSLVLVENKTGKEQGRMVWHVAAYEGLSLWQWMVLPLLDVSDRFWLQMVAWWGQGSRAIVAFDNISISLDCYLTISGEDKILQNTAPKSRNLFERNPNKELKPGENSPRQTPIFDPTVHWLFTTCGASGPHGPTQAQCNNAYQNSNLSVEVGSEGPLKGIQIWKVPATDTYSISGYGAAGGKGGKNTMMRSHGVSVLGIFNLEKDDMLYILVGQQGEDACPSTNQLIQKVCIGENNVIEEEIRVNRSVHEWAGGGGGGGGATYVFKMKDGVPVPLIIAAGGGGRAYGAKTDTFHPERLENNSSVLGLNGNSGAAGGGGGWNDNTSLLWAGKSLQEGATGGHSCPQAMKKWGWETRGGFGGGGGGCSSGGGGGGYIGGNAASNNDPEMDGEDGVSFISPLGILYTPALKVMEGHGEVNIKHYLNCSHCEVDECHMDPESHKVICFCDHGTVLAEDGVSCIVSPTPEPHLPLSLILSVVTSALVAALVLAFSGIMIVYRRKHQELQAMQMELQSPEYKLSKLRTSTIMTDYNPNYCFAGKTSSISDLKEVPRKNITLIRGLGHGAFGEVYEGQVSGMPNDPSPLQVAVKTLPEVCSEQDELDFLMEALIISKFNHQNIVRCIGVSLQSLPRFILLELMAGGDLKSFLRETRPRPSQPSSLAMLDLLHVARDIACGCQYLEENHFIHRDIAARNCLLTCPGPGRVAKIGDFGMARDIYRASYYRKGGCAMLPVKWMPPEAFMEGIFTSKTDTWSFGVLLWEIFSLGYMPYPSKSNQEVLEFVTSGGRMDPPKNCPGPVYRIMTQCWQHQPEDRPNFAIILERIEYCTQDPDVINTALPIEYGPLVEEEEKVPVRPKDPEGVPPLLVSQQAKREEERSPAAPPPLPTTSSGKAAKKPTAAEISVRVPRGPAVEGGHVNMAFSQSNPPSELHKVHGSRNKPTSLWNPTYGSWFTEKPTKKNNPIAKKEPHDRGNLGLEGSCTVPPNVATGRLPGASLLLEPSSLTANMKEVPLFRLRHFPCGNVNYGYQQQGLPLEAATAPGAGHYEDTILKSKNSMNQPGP
T1 sequence (P31749 whole entry): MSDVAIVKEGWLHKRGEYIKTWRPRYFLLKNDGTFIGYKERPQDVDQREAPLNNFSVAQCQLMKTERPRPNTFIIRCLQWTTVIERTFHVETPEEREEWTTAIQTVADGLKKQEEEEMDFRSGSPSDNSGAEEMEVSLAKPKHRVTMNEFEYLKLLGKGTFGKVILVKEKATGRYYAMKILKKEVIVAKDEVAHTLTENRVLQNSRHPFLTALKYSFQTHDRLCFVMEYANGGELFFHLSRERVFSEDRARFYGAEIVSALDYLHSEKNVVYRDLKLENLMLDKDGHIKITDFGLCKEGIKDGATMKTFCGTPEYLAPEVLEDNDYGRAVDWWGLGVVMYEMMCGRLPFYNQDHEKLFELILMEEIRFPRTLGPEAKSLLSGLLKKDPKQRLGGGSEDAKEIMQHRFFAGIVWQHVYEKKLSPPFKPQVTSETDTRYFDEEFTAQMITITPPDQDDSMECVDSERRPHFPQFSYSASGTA
Vascular endothelial growth factor receptor 2 (Homo sapiens), sequence (P35968 whole entry): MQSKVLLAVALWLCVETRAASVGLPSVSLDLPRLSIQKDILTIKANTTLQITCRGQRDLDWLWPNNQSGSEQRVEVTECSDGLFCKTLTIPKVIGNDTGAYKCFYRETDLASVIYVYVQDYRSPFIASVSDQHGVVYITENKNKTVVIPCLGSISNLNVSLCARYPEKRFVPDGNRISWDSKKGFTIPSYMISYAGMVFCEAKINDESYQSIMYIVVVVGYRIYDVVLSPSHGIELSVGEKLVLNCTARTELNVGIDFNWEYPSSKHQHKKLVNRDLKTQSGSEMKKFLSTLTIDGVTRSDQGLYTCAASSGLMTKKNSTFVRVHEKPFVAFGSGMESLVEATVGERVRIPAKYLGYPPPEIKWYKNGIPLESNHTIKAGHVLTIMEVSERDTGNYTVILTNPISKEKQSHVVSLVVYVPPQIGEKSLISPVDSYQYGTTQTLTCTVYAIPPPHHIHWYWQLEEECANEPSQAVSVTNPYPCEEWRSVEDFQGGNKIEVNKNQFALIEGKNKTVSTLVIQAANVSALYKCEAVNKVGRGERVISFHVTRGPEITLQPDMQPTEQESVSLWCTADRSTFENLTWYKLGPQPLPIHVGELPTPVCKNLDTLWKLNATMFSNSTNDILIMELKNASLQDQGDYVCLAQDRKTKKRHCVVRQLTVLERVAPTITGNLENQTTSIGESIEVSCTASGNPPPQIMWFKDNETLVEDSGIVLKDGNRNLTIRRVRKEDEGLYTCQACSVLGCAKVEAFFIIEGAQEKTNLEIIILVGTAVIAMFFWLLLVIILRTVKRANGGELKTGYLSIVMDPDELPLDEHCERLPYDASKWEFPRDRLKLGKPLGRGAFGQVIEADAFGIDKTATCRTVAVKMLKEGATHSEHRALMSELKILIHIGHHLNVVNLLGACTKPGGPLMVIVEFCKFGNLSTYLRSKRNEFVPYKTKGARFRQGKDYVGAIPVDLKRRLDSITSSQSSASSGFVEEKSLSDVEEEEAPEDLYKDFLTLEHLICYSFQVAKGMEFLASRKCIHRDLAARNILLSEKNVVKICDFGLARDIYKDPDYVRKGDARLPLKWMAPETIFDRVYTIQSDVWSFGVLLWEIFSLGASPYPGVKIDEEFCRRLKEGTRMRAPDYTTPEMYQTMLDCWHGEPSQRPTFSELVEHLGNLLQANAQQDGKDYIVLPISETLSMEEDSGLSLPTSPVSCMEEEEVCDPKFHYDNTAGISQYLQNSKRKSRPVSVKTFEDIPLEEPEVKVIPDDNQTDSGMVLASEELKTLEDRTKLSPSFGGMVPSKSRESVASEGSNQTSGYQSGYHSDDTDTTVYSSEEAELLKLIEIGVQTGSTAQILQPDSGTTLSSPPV
Tyrosine-protein kinase ABL1, sequence (P00519 whole entry): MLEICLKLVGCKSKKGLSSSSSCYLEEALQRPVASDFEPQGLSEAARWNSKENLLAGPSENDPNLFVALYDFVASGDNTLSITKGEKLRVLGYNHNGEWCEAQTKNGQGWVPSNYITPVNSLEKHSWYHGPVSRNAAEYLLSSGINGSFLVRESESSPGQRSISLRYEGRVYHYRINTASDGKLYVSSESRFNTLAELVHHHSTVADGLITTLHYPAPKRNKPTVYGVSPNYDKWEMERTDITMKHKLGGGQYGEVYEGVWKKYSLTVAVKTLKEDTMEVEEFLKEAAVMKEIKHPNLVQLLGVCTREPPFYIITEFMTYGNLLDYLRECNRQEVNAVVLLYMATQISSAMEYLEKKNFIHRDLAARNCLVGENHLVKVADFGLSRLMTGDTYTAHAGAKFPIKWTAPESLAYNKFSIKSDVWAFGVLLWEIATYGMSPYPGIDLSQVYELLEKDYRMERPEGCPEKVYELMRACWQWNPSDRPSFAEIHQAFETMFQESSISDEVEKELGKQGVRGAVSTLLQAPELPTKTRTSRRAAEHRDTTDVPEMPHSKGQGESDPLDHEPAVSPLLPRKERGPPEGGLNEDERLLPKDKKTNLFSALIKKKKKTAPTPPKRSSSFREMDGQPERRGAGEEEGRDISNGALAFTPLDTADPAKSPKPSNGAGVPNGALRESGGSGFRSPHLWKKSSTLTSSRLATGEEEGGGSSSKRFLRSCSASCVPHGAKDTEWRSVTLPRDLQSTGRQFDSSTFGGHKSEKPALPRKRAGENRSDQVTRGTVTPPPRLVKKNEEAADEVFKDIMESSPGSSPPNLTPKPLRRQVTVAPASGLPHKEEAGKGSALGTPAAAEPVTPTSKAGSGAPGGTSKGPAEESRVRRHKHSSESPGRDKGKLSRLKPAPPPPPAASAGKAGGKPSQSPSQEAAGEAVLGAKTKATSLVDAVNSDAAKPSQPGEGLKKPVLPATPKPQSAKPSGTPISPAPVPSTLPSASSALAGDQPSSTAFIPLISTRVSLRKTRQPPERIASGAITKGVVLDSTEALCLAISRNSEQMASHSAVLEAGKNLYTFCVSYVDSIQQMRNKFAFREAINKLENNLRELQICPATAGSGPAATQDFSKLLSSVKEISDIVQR

O=[N+]([O-])c1ccc(S(=O)(=O)Nc2ccc(O)c(Sc3nncs3)c2)cc1
inhibition [1]: 14.9%
inhibition [2]: 11.4%

Cc1nnc(Sc2cc(NC(=O)c3ccc([N+](=O)[O-])cc3)ccc2O)s1
inhibition [1]: 12.3%
inhibition [2]: 14%

O=S(=O)(Nc1ccc(O)c(Sc2ncn[nH]2)c1)c1c(Cl)cccc1Cl
inhibition [1]: 48.4%
inhibition [2]: 10.3%

Cc1cc(C)c(S(=O)(=O)Nc2ccc(O)c(Sc3nc[nH]n3)c2)c(C)c1
inhibition [1]: 19.7%
inhibition [2]: 18%

O=S(=O)(Nc1ccc(O)c(Sc2ncn[nH]2)c1)c1ccc(Cl)cc1
inhibition [1]: 56.4%
inhibition [2]: inactive
inhibition (HUVEC [3]): inactive
inhibition [4]: inactive
inhibition (Thoracic aorta [5]): inactive
inhibition [6]: inactive

O=C(Nc1ccc(O)c(Sc2ncnc3nc[nH]c23)c1)c1ccc([N+](=O)[O-])cc1
inhibition [1]: 64.6%
inhibition [2]: 21.9%
inhibition (HUVEC [3]): inactive
inhibition (Thoracic aorta [5]): inactive
inhibition [6]: Active

COc1ccc(S(=O)(=O)Nc2ccc(O)c(Sc3nc[nH]n3)c2)cc1
inhibition [1]: 12.1%
inhibition [2]: 29.5%

Cc1nnc(Sc2cc(NS(=O)(=O)c3ccc([N+](=O)[O-])cc3)ccc2O)s1
inhibition [1]: 14.2%
inhibition [2]: 21.8%

O=[N+]([O-])c1ccc(S(=O)(=O)Nc2ccc(O)c(Sc3ncnc4nc[nH]c34)c2)cc1
inhibition [1]: 37.5%
inhibition [2]: inactive

Cc1ccc(Nc2nccc(N(C)c3ccc4c(C)n(C)nc4c3)n2)cc1S(N)(=O)=O
inhibition (HUVEC [7]): Active
inhibition [4]: Active
inhibition (Thoracic aorta [8]): Active
inhibition [6]: Active

O=[N+]([O-])c1ccc(S(=O)(=O)Nc2ccc(O)c(Sc3ncn[nH]3)c2)cc1
inhibition [1]: 100%
IC50 [9]: 1500 nM
inhibition [2]: 49.4%
inhibition (HUVEC [10]): Dose-dependent effect
Activity (Thoracic aorta [11]): Dose-dependent effect
inhibition [4]: Active
inhibition [6]: Active
inhibition (Thoracic aorta [12]): Active
IC50 [13]: 1260 nM

O=C(Nc1ccc(O)c(Sc2ncn[nH]2)c1)c1ccc([N+](=O)[O-])cc1
inhibition [1]: 50.7%
inhibition [2]: inactive

O=S(=O)(Nc1ccc(O)c(Sc2ncn[nH]2)c1)c1ccc2ccccc2c1
inhibition [1]: inactive
inhibition [2]: inactive

CC(C)c1cc(C(C)C)c(S(=O)(=O)Nc2ccc(O)c(Sc3ncn[nH]3)c2)c(C(C)C)c1
inhibition [1]: 14.5%
inhibition [2]: 17.1%

Cn1nnnc1Sc1cc(NS(=O)(=O)c2ccc([N+](=O)[O-])cc2)ccc1O
inhibition [1]: 11.5%
inhibition [2]: inactive

O=C(Nc1ccc(O)c(Sc2nncs2)c1)c1ccc([N+](=O)[O-])cc1
inhibition [1]: inactive
inhibition [2]: inactive

CN[C@@H]1C[C@H]2O[C@@](C)([C@@H]1OC)n1c3ccccc3c3c4c(c5c6ccccc6n2c5c31)C(=O)NC4
inhibition [1]: 96.5%

O=S(=O)(Nc1ccc(O)c(Sc2ncn[nH]2)c1)c1cccc2ccccc12
inhibition [1]: 20.4%
inhibition [2]: 10%

Cc1ccc(S(=O)(=O)Nc2ccc(O)c(Sc3nc[nH]n3)c2)cc1
inhibition [1]: 29.8%
inhibition [2]: 15.3%

Cn1nnnc1Sc1cc(NC(=O)c2ccc([N+](=O)[O-])cc2)ccc1O
inhibition [1]: 10.1%
inhibition [2]: inactive

CS(=O)(=O)Nc1ccc(O)c(Sc2ncn[nH]2)c1
inhibition [1]: 14.3%
inhibition [2]: 15.9%
